Measured values reported in ChEMBL document CHEMBL1124186, “Synthesis and evaluation of tylosin-related macrolides modified at the aldehyde function: a new series of orally effective antibiotics” (1988).
Values after ≈ are worked out from the molar mass of the structure shown.

Assays:
[1] = tested on: Staphylococcus epidermidis; experiment: In vitro antimicrobial activity against Staphylococcus epidermidis EPI1; assay type: functional
[2] = tested on: Rattus norvegicus; experiment: Peripheral plasma levels in rats after oral administration of 100 mg/kg dose for 0.25 hr; assay type: functional, organism-based; parameters: dose 100 mg/kg
Procedure, shortened: (§1)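 Rats received 100 mg/kg orally and were sampled for peripheral plasma. Concentrations were measured by Micrococcus luteus agar-diffusion microbiological assay in Antibiotic Medium 1, with zone sizes converted using the standard curve for the appropriate compound. Each value is the average of three rats per time point.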

[3] = tested on: Streptococcus pneumoniae; experiment: In vitro antimicrobial activity against Streptococcus pneumoniae; assay type: functional
[4] = tested on: Rattus norvegicus; experiment: Peripheral plasma levels in rats after oral administration of 100 mg/kg dose for 0.5 hr; assay type: functional, organism-based; parameters: dose 100 mg/kg; procedure, shortened: as §1
[5] = tested on: Staphylococcus aureus; experiment: In vitro antimicrobial activity against Staphylococcus aureus X1; assay type: functional
[6] = tested on: Rattus norvegicus; experiment: Peripheral plasma levels in rats after oral administration of 100 mg/kg dose for 1 hr; assay type: functional, organism-based; parameters: dose 100 mg/kg; procedure, shortened: as §1
[7] = tested on: Streptococcus pyogenes; experiment: In vivo effective dose against experimental infections in rodent caused by Streptococcus pyogenes C203 when administered sc; assay type: functional
[8] = tested on: Rattus norvegicus; experiment: Peripheral plasma levels in rats after oral administration of 100 mg/kg dose for 2 hr; assay type: functional, organism-based; parameters: dose 100 mg/kg; procedure, shortened: as §1
[9] = tested on: Rattus norvegicus; experiment: Peripheral plasma levels in rats after oral administration of 100 mg/kg dose for 4 hr; assay type: functional, organism-based; parameters: dose 100 mg/kg; procedure, shortened: as §1
[10] = tested on: Streptococcus pyogenes; experiment: In vitro antimicrobial activity against Streptococcus pyogenes C203; assay type: functional
[11] = tested on: Enterococcus faecium; experiment: In vitro antimicrobial activity against Streptococcus faecium X66; assay type: functional, streptococcus fae-cium
[12] = tested on: Haemophilus influenzae; experiment: In vitro antimicrobial activity against Haemophilus influenzae.; assay type: functional
[13] = tested on: Streptococcus pyogenes; experiment: In vivo effective dose against experimental infections in rodent caused by Streptococcus pyogenes C203 when administered orally; assay type: functional; conditions: po
[14] = tested on: Clostridium septicum; experiment: In vitro antimicrobial activity against anaerobic bacteria clostridium septicum 1128; assay type: functional
[15] = In vitro antimicrobial activity against anaerobic bacteria peptostreptococcus intermedius 1264; assay type: functional
[16] = tested on: Chlamydia trachomatis; experiment: In vitro antimicrobial activity against chlamydia trachomatis.; assay type: functional
[17] = tested on: Fusobacterium necrophorum; experiment: In vitro antimicrobial activity against anaerobic bacteria usobacterium necrophorum 6054A; assay type: functional
[18] = tested on: Peptoniphilus asaccharolyticus; experiment: In vitro antimicrobial activity against anaerobic bacteria peptococcus asaccharolyticus 1302; assay type: functional
[19] = tested on: Clostridium perfringens; experiment: In vitro antimicrobial activity against anaerobic bacteria clostridium perfringens 81,; assay type: functional
[20] = tested on: Collinsella aerofaciens; experiment: In vitro antimicrobial activity against anaerobic bacteria eubacterium aerofaciens 1235; assay type: functional
[21] = tested on: Prevotella melaninogenica; experiment: In vitro antimicrobial activity against anaerobic bacteria bacteroides melaninogenicus 2736; assay type: functional
[22] = tested on: Phocaeicola vulgatus; experiment: In vitro antimicrobial activity against anaerobic bacteria bacteroides vulgatus 1211; assay type: functional
[23] = tested on: Bacteroides fragilis; experiment: In vitro antimicrobial activity against anaerobic bacteria bacteroides fragilis 1936B,; assay type: functional
[24] = tested on: Peptostreptococcus anaerobius; experiment: In vitro antimicrobial activity against anaerobic bacteria eubacterium peptostreptococcus anaerobius 1428,; assay type: functional
[25] = tested on: Bacteroides fragilis; experiment: In vitro antimicrobial activity against anaerobic bacteria bacteroides fragilis 1877; assay type: functional
[26] = tested on: Eikenella corrodens; experiment: In vitro antimicrobial activity against anaerobic bacteria bacteroides corrodens 1874; assay type: functional
[27] = tested on: Prevotella melaninogenica; experiment: In vitro antimicrobial activity against anaerobic bacteria bacteroides melaninogenicus 1856,; assay type: functional
[28] = tested on: Cutibacterium acnes; experiment: In vitro antimicrobial activity against anaerobic bacteria propionibacterium acnes 79; assay type: functional
[29] = tested on: Clostridioides difficile; experiment: In vitro antimicrobial activity against anaerobic bacteria Clostridium difficile 2994; assay type: functional
[30] = tested on: Bacteroides fragilis; experiment: In vitro antimicrobial activity against anaerobic bacteria bacteroides fragilis 111; assay type: functional
[31] = tested on: Fusobacterium; experiment: In vitro antimicrobial activity against anaerobic bacteria fusobacterium symbiosum 1470; assay type: functional
[32] = tested on: Bacteroides thetaiotaomicron; experiment: In vitro antimicrobial activity against anaerobic bacteria bacteroides thetaiotaomicron 1438; assay type: functional
[33] = tested on: Anaerococcus prevotii; experiment: In vitro antimicrobial activity against anaerobic bacteria peptococcus prevoti 1281; assay type: functional

Row | Structure (SMILES) | MIC [1] [µg/mL] | MIC [3] [µg/mL] | MIC [5] [µg/mL] | ED50 [7] [mg/kg] | MIC [10] [µg/mL] | MIC [11] [µg/mL] | MIC [12] [µg/mL] | ED50 [13] [mg/kg] | other results
1 | CC[C@H]1OC(=O)C[C@@H](O)[C@H](C)[C@@H](O[C@@H]2O[C@H](C)[C@@H](O)[C@H](N(C)C)[C@H]2O)[C@@H](CCSc2ccccc2)C[C@@H](C)C(=O)/C=C/C(C)=C/[C@@H]1CO[C@@H]1O[C@H](C)[C@@H](O)[C@@H](OC)[C@H]1OC | 0.25 (≈ 0.289 µM) | 2 (≈ 2.31 µM) | 0.25 (≈ 0.289 µM) | 10 | 0.25 (≈ 0.289 µM) | 8 (≈ 9.24 µM) | – | – | Concentration [2]: 0.5 µg/mL; Concentration [4]: 1.3 µg/mL; Concentration [6]: 2.5 µg/mL; Concentration [8]: 2.9 µg/mL; Concentration [9]: 4.2 µg/mL
2 | CC[C@H]1OC(=O)C[C@@H](O)[C@H](C)[C@@H](O[C@@H]2O[C@H](C)[C@@H](O[C@H]3C[C@@](C)(O)[C@@H](O)[C@H](C)O3)[C@H](N(C)C)[C@H]2O)[C@@H](CCOc2ccccc2)C[C@@H](C)C(=O)/C=C/C(C)=C/[C@@H]1CO[C@@H]1O[C@H](C)[C@@H](O)[C@@H](O)[C@H]1OC | 2 (≈ 2.04 µM) | 32 (≈ 32.6 µM) | 2 (≈ 2.04 µM) | > 10 | 4 (≈ 4.08 µM) | > 128 | > 128 | 91 | –
3 | CC[C@H]1OC(=O)C[C@@H](O)[C@H](C)[C@@H](O[C@@H]2O[C@H](C)[C@@H](O)[C@H](N(C)C)[C@H]2O)[C@@H](CCOc2cc(Cl)cc(Cl)c2)C[C@@H](C)C(=O)/C=C/C(C)=C/[C@@H]1CO[C@@H]1O[C@H](C)[C@@H](O)[C@@H](OC)[C@H]1OC | 0.25 (≈ 0.272 µM) | 1 (≈ 1.09 µM) | 0.25 (≈ 0.272 µM) | > 10 | 0.12 (≈ 0.131 µM) | 4 (≈ 4.35 µM) | 32 (≈ 34.8 µM) | 31 | –
4 | CC[C@H]1OC(=O)C[C@@H](O)[C@H](C)[C@@H](O[C@@H]2O[C@H](C)[C@@H](O)[C@H](N(C)C)[C@H]2O)[C@@H](CCNCCc2ccccc2)C[C@@H](C)C(=O)/C=C/C(C)=C/[C@@H]1CO | 4 (≈ 5.69 µM) | 1 (≈ 1.42 µM) | 4 (≈ 5.69 µM) | 7.2 | 2 (≈ 2.85 µM) | 8 (≈ 11.4 µM) | 8 (≈ 11.4 µM) | > 100 | –
5 | CC[C@H]1C[C@@H](C)C(=O)/C=C/C(C)=C/[C@H](CO)[C@@H](CC)OC(=O)C[C@@H](O)[C@H](C)[C@H]1O[C@@H]1O[C@H](C)[C@@H](O)[C@H](N(C)C)[C@H]1O | 8 (≈ 13.7 µM) | 8 (≈ 13.7 µM) | 4 (≈ 6.85 µM) | > 30 | 8 (≈ 13.7 µM) | 16 (≈ 27.4 µM) | 32 (≈ 54.8 µM) | 75 | MIC [14]: 2 µg/mL (≈ 3.43 µM); MIC [15]: > 8 µg/mL; MIC [16]: 0.5 µg/mL (≈ 0.857 µM); MIC [17]: 8 µg/mL (≈ 13.7 µM); MIC [18]: > 8 µg/mL; MIC [19]: 2 µg/mL (≈ 3.43 µM); MIC [20]: 2 µg/mL (≈ 3.43 µM); MIC [21]: > 8 µg/mL; MIC [22]: > 8 µg/mL; MIC [23]: > 8 µg/mL; MIC [24]: > 8 µg/mL; MIC [25]: > 8 µg/mL; MIC [26]: > 8 µg/mL; MIC [27]: > 8 µg/mL; MIC [28]: 2 µg/mL (≈ 3.43 µM); MIC [29]: 2 µg/mL (≈ 3.43 µM); MIC [30]: > 8 µg/mL; MIC [31]: > 8 µg/mL; MIC [32]: > 8 µg/mL; MIC [33]: > 8 µg/mL
6 | CC[C@H]1OC(=O)C[C@@H](O)[C@H](C)[C@@H](O[C@@H]2O[C@H](C)[C@@H](O)[C@H](N(C)C)[C@H]2O)[C@@H](CCN2CCCCCCC2)C[C@@H](C)C(=O)/C=C/C(C)=C/[C@@H]1CO[C@@H]1O[C@H](C)[C@@H](O)[C@@H](O)[C@H]1OC | 1 (≈ 1.17 µM) | 0.5 (≈ 0.585 µM) | 1 (≈ 1.17 µM) | 1.8 | 0.5 (≈ 0.585 µM) | 16 (≈ 18.7 µM) | 32 (≈ 37.4 µM) | 100 | –
7 | CC[C@H]1OC(=O)C[C@@H](O)[C@H](C)[C@@H](O[C@@H]2O[C@H](C)[C@@H](O)[C@H](N(C)C)[C@H]2O)[C@@H](CCBr)C[C@@H](C)C(=O)/C=C/C(C)=C/[C@@H]1CO[C@@H]1O[C@H](C)[C@@H](O)[C@@H](OC)[C@H]1OC | 0.25 (≈ 0.299 µM) | 2 (≈ 2.39 µM) | 0.25 (≈ 0.299 µM) | 4.5 | 0.12 (≈ 0.143 µM) | 8 (≈ 9.56 µM) | 16 (≈ 19.1 µM) | 19 | –
8 | CC[C@H]1OC(=O)C[C@@H](O)[C@H](C)[C@@H](O[C@@H]2O[C@H](C)[C@@H](O)[C@H](N(C)C)[C@H]2O)[C@@H](CCS(=O)(=O)c2ccc(C)cc2)C[C@@H](C)C(=O)/C=C/C(C)=C/[C@@H]1CO[C@@H]1O[C@H](C)[C@@H](O)[C@@H](OC)[C@H]1OC | 0.25 (≈ 0.274 µM) | 1 (≈ 1.1 µM) | 0.25 (≈ 0.274 µM) | 4.2 | 1 (≈ 1.1 µM) | 8 (≈ 8.77 µM) | 16 (≈ 17.5 µM) | > 50 | –
9 | CC[C@H]1OC(=O)C[C@@H](O)[C@H](C)[C@@H](O[C@@H]2O[C@H](C)[C@@H](O)[C@H](N(C)C)[C@H]2O)[C@@H](CCO)C[C@@H](C)C(=O)/C=C/C(C)=C/[C@@H]1CO[C@@H]1O[C@H](C)[C@@H](O)[C@@H](OC)[C@H]1OC | 2 (≈ 2.58 µM) | 4 (≈ 5.17 µM) | 2 (≈ 2.58 µM) | 2.1 | 4 (≈ 5.17 µM) | 32 (≈ 41.3 µM) | 32 (≈ 41.3 µM) | > 100 | –
